Data as given in PubChem BioAssay.
Activity calls are given as the source filed them.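 Rule for the calls, unless noted: active = active in primary screen and both duplicates, each dropping signal beyond three positive-control SD with fluorescence still positive; inactive = the rest.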

Biological target: Short transient receptor potential channel 6 (Mus musculus) (UniProt Q61143)
Assay: inhibition of mouse TRPC6 channel, confirmation, selectivity assay for TRPC4 inhibitor project, cell-based, HEK293, membrane potential dye, duplicate (AID 434948)
Conditions: HEK293 TRPC6, membrane potential dye fluorescence, at 10 µM, stimulated with maximal-effect acetylcholine; stronger effect = higher value
In short: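 System: TRPC6-expressing HEK293 cells. Timing: dye 45 min RT, compound 110 s, agonist read 110 s. Measured by: kinetic fluorescence of membrane potential dye with 5 s baseline.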

Sequence of Short transient receptor potential channel 6 (Mus musculus) (Q61143 whole entry, looked up): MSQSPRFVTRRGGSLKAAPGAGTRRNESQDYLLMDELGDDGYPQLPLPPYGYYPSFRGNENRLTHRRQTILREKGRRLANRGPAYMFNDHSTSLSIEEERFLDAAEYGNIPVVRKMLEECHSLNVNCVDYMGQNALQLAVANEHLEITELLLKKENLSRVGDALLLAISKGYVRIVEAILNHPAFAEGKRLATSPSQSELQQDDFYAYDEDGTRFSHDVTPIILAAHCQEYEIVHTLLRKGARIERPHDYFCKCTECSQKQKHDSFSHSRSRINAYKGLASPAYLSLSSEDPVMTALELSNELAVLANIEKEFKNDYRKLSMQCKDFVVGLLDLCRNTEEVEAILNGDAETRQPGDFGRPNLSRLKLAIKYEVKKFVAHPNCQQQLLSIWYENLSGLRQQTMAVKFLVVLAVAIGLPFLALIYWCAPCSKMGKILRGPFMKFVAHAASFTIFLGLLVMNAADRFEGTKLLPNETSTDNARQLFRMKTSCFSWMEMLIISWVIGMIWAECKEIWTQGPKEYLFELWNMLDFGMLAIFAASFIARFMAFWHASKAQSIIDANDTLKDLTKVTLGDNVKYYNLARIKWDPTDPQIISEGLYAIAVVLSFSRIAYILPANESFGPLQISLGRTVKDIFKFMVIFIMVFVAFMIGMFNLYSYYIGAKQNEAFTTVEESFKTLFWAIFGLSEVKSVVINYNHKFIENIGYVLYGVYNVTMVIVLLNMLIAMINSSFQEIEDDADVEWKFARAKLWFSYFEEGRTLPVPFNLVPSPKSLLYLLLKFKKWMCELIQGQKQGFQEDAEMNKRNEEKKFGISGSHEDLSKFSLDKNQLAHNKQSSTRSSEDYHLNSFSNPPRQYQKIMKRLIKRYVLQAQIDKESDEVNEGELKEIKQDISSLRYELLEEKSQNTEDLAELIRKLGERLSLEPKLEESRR

Compound	outcome	inhibition
Cc1ccccc1Cn1c(=N)n(CC(O)c2ccco2)c2ccccc21 (stereo not drawn)	inactive	
CN1CCN(c2ccc(NC(=O)c3ccc(-c4ccc(Cl)cc4)o3)cc2)CC1	inactive	
COc1cc(C(F)(F)F)nc2c(Br)c(C(C)(C)C)nn12	inactive	
Clc1cccc(C[n+]2cc(-c3ccccc3)n3c2CCC3)c1	inactive	
COC(=O)c1ccc(CSc2nc3ccccc3c(=O)n2CC(C)C)o1	inactive	
CN(C)c1ccc(NC(=O)CN2C3CCCC2CC(NC(=O)c2ccccc2)C3)cc1 (stereo not drawn)	inactive	
Cc1ccn2c(CNCCCn3cccn3)c(C(=O)N3CCCCCC3)nc2c1	inactive	
O=C(O)c1ccc(N/N=C/c2ccc(-c3cccc(Cl)c3)o2)cc1	inactive	
NS(=O)(=O)c1ccc(CCNCc2ccccc2OCc2ccc(Cl)cc2)cc1	inactive	
CCCCn1c(NCCO)nc2ccccc21	inactive	
CCCOc1ccc(-c2nc(SCc3ccccc3)[nH]c(=O)c2C#N)cc1OC	inactive	
NC(=O)c1nsc(C(=O)N(Cc2ccccc2Cl)C(C(=O)NCC2CCCO2)c2ccc(O)cc2)c1N (stereo not drawn)	inactive	
N#Cc1cccc2c1-c1ccccc1/C2=N/NC(N)=O	inactive	
CCCn1c(NC(=O)c2ccc(Cl)c(S(=O)(=O)N3CCCC3)c2)nc2ccccc21	inactive	
CCOC(=O)C(C)Sc1nc2c(c(=O)[nH]c(=O)n2C)n1Cc1ccc(Cl)cc1 (stereo not drawn)	inactive	
OCCNc1nc2ccccc2n1CCN1CCCCC1	inactive	
Cc1cc(N2CCC(C)CC2)nc2cccc(O)c12		59% (active)
CCCN1C2=NCCN2c2cc(C)c(C)cc21		40.5% (active)
COc1ccc(C2NC(C(=O)O)Cc3c2[nH]c2ccccc32)cc1CN1CCN(c2ccc(F)cc2)CC1 (stereo not drawn)	inactive	
COc1cc(CNC2CCCC2)cc(Cl)c1OCc1ccc(F)cc1	inactive	

Compound	outcome	inhibition
CC1CCN(C(C)C(=O)Nc2ccccc2-c2ccccc2)CC1 (stereo not drawn)	inactive	
COc1cccc(C(=O)C2CCCN(Cc3cccn3-c3ccccn3)C2)c1 (stereo not drawn)		38% (active)
N=c1c2c(n(Cc3ccccc3)c3c1CCC3)CCC2		53.5% (active)
OCC1(CCCc2ccccc2)CCN(Cc2cc(F)ccc2F)CC1	inactive	
N#Cc1c(NC(=O)C2CC(Cl)=CCC2C(=O)O)sc2c1CCCCC2 (stereo not drawn)	inactive	
c1ccc2[nH]c(CCCCc3nc4ccccc4[nH]3)nc2c1	inactive	
CN(C)CCN1C(=O)C2C(C(=O)Nc3cc(Cl)cc(Cl)c3)C3C=CC2(O3)C1C(=O)NC1CCCCC1 (stereo not drawn)	inactive	
CCc1cccc(OCC(=O)Nc2ccc(C(=O)O)cc2NC(=O)COc2cccc(CC)c2)c1	inactive	
CCc1ccc2nc(N=C(N)N)nc(C)c2c1	inactive	
C=CCOc1ccc(Br)cc1CNC(C)(C)CO	inactive	
O=c1c2ccccc2[nH]c(=S)n1CCN1CCN(Cc2ccccc2)CC1	inactive	
CN(CC(=O)NC1CCCc2ccccc21)C1CCCCC1 (stereo not drawn)	inactive	
Cc1cc(C(=O)N/N=C\c2cc(C(C)(C)C)ccc2O)n[nH]1	inactive	
CC1(C)CC2CC(C)(CN2C(=O)c2cc(-c3ccc(O)cc3)on2)C1 (stereo not drawn)	inactive	
OCC1(Cc2ccccc2)CCCN(Cc2cnn(-c3ccccc3)c2)C1 (stereo not drawn)	inactive	
CCOc1ccccc1CN1CCC(n2nccc2NC(=O)CCc2ccccc2)CC1	inactive	
CCCOc1cccc(C(=O)NCCNC(=O)c2ccco2)c1	inactive	
Brc1ccc(CN2C3=NCCCN3c3ccccc32)cc1	inactive	
Cc1[nH]n(C)c(=O)c1C(=O)c1c(-c2c(Cl)cccc2Cl)noc1C	inactive	

Biological target: Short transient receptor potential channel 6 (Mus musculus) (UniProt Q61143)
Assay: activation of mouse TRPC6 channel, confirmation, selectivity assay for TRPC4 activator project, cell-based, HEK293, membrane potential dye, duplicate (AID 434950;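 active = membrane potential signal rise above negative control mean plus 3 SD in both duplicates, also active in the earlier TRPC4 screen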)
Conditions: HEK293 TRPC6, membrane potential fluorescence, at 10 µM; stronger effect = higher value

Compound	outcome
Cc1ccccc1Cn1c(=N)n(CC(O)c2ccco2)c2ccccc21 (stereo not drawn)	inactive
CN1CCN(c2ccc(NC(=O)c3ccc(-c4ccc(Cl)cc4)o3)cc2)CC1	inactive
COc1cc(C(F)(F)F)nc2c(Br)c(C(C)(C)C)nn12	inactive
Clc1cccc(C[n+]2cc(-c3ccccc3)n3c2CCC3)c1	inactive
COC(=O)c1ccc(CSc2nc3ccccc3c(=O)n2CC(C)C)o1	inactive
CN(C)c1ccc(NC(=O)CN2C3CCCC2CC(NC(=O)c2ccccc2)C3)cc1 (stereo not drawn)	inactive
Cc1ccn2c(CNCCCn3cccn3)c(C(=O)N3CCCCCC3)nc2c1	inactive
O=C(O)c1ccc(N/N=C/c2ccc(-c3cccc(Cl)c3)o2)cc1	inactive
NS(=O)(=O)c1ccc(CCNCc2ccccc2OCc2ccc(Cl)cc2)cc1	inactive
CCCCn1c(NCCO)nc2ccccc21	inactive
CCCOc1ccc(-c2nc(SCc3ccccc3)[nH]c(=O)c2C#N)cc1OC	inactive
NC(=O)c1nsc(C(=O)N(Cc2ccccc2Cl)C(C(=O)NCC2CCCO2)c2ccc(O)cc2)c1N (stereo not drawn)	inactive
N#Cc1cccc2c1-c1ccccc1/C2=N/NC(N)=O	inactive
CCCn1c(NC(=O)c2ccc(Cl)c(S(=O)(=O)N3CCCC3)c2)nc2ccccc21	inactive
CCOC(=O)C(C)Sc1nc2c(c(=O)[nH]c(=O)n2C)n1Cc1ccc(Cl)cc1 (stereo not drawn)	inactive
OCCNc1nc2ccccc2n1CCN1CCCCC1	inactive
Cc1cc(N2CCC(C)CC2)nc2cccc(O)c12	inactive
CCCN1C2=NCCN2c2cc(C)c(C)cc21	inactive
COc1ccc(C2NC(C(=O)O)Cc3c2[nH]c2ccccc32)cc1CN1CCN(c2ccc(F)cc2)CC1 (stereo not drawn)	inactive
COc1cc(CNC2CCCC2)cc(Cl)c1OCc1ccc(F)cc1	inactive

Compound	outcome
CC1CCN(C(C)C(=O)Nc2ccccc2-c2ccccc2)CC1 (stereo not drawn)	inactive
COc1cccc(C(=O)C2CCCN(Cc3cccn3-c3ccccn3)C2)c1 (stereo not drawn)	inactive
N=c1c2c(n(Cc3ccccc3)c3c1CCC3)CCC2	inactive
OCC1(CCCc2ccccc2)CCN(Cc2cc(F)ccc2F)CC1	inactive
N#Cc1c(NC(=O)C2CC(Cl)=CCC2C(=O)O)sc2c1CCCCC2 (stereo not drawn)	inactive
c1ccc2[nH]c(CCCCc3nc4ccccc4[nH]3)nc2c1	inactive
CN(C)CCN1C(=O)C2C(C(=O)Nc3cc(Cl)cc(Cl)c3)C3C=CC2(O3)C1C(=O)NC1CCCCC1 (stereo not drawn)	inactive
CCc1cccc(OCC(=O)Nc2ccc(C(=O)O)cc2NC(=O)COc2cccc(CC)c2)c1	inactive
CCc1ccc2nc(N=C(N)N)nc(C)c2c1	inactive
C=CCOc1ccc(Br)cc1CNC(C)(C)CO	inactive
O=c1c2ccccc2[nH]c(=S)n1CCN1CCN(Cc2ccccc2)CC1	inactive
CN(CC(=O)NC1CCCc2ccccc21)C1CCCCC1 (stereo not drawn)	inactive
Cc1cc(C(=O)N/N=C\c2cc(C(C)(C)C)ccc2O)n[nH]1	inactive
CC1(C)CC2CC(C)(CN2C(=O)c2cc(-c3ccc(O)cc3)on2)C1 (stereo not drawn)	inactive
OCC1(Cc2ccccc2)CCCN(Cc2cnn(-c3ccccc3)c2)C1 (stereo not drawn)	inactive
CCOc1ccccc1CN1CCC(n2nccc2NC(=O)CCc2ccccc2)CC1	inactive
CCCOc1cccc(C(=O)NCCNC(=O)c2ccco2)c1	inactive
Brc1ccc(CN2C3=NCCCN3c3ccccc32)cc1	inactive
Cc1[nH]n(C)c(=O)c1C(=O)c1c(-c2c(Cl)cccc2Cl)noc1C	inactive
